# Measured values from different studies.
# Compare with care: the assays were run in different laboratories.
# Cell line: PC-9
# Observed: cell growth or viability
# Time: 72 h
Structure (SMILES),technique,concentration,measurement,result
COc1ccc(NC(=O)NCc2cn(Cc3ccc(Cl)cc3)nn2)cc1,CCK-8,20 µM,viability,96.2%
O=C(Nc1ccc(Cl)cc1)Nc1ccc(-c2cn(Cc3ccc(Cl)cc3)nn2)cc1,CCK-8,50 µM,viability,81.3%
O=C(Nc1ccc(F)cc1)Nc1nc2cc(-c3ccc4ncn(CC5CC5)c(=O)c4c3)ccc2s1,MTT,,IC50,> 20 µM
COc1ccc(NC(=O)Nc2ccc(-c3cn(Cc4ccc(Cl)cc4)nn3)cc2)cc1,CCK-8,20 µM,viability,91%
O=C(NCc1cn(Cc2ccc(Br)cc2)nn1)Nc1ccccc1Br,CCK-8,20 µM,viability,99.2%
COc1ccc(N(Cc2nc(-c3ccc(F)cc3)cs2)C(=O)CCCCCC(=O)NO)cc1,MTT,,IC50,0.73 µM
CCCCn1cnc2ccc(-c3ccc4sc(NC(=O)Nc5ccc(F)cc5)nc4c3)cc2c1=O,MTT,,IC50,6.17 µM
COc1ccc(N(Cc2csc(-c3ccc(C)cc3)n2)C(=O)CCCCCC(=O)NO)cc1,MTT,,IC50,0.46 µM
COc1ccc(NC(=O)Nc2ccc(-c3cn(Cc4ccc(C)cc4)nn3)cc2)cc1,CCK-8,20 µM,viability,87.1%
COc1cccc(NC(=O)Nc2nc3cc(-c4ccc5ncn(CCN(C)C)c(=O)c5c4)ccc3s2)c1,MTT,,IC50,5.24 µM
COc1ccc(NC(=O)NCc2cn(Cc3ccc(Br)cc3)nn2)cc1,CCK-8,20 µM,viability,100%
O=C(Nc1ccc(Cl)cc1)Nc1cccc(-c2cn(Cc3ccc(Cl)cc3)nn2)c1,CCK-8,20 µM,viability,95.4%
COc1ccc(NC(=O)Nc2cccc(-c3cn(Cc4ccc(Cl)cc4)nn3)c2)cc1,CCK-8,50 µM,viability,89.5%
O=C(Nc1ccc(Cl)cc1)Nc1ccc(-c2cn(Cc3ccc(Br)cc3)nn2)cc1,CCK-8,50 µM,viability,80.4%
CCCn1cnc2ccc(-c3ccc4sc(NC(=O)Nc5ccc(F)cc5)nc4c3)cc2c1=O,MTT,,IC50,1.51 µM
O=C(NCc1cn(Cc2ccc(Cl)cc2)nn1)Nc1ccccc1Br,CCK-8,50 µM,viability,127%
COc1ccc(NC(=O)Nc2nc3cc(-c4ccc5ncn(Cc6ccccc6)c(=O)c5c4)ccc3s2)cc1,MTT,,IC50,> 20 µM
O=C(Nc1cccc(-c2cn(Cc3ccc(Br)cc3)nn2)c1)Nc1ccccc1Br,CCK-8,50 µM,viability,92.6%
COc1ccc(NC(=O)Nc2ccc(-c3cn(Cc4ccc(Br)cc4)nn3)cc2)cc1,CCK-8,20 µM,viability,93%
CC(C)CCn1cnc2ccc(-c3ccc4sc(NC(=O)Nc5ccc(F)cc5)nc4c3)cc2c1=O,MTT,,IC50,9.09 µM
